Activity calls are given as the source filed them. No cut-off for these calls is given here.
Assays:
[1] = target: T1, Adenosine receptor A2b (Homo sapiens) (UniProt P29275); test: Agonist activity at human A2B expressed in CHO cells assessed as stimulation of cAMP production at 1 uM by alphascreen assay relative to NECA; type: functional, cell-based
T1 sequence (whole entry): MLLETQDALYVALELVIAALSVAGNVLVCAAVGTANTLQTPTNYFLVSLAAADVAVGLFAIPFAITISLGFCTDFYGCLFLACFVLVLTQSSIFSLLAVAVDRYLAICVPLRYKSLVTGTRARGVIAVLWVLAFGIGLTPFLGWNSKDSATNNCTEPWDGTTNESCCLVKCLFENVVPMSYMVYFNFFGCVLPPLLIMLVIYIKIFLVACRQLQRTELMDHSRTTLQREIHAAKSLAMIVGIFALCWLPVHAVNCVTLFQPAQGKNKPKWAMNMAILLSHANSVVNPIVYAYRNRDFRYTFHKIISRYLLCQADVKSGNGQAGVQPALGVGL
In short: (§1)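 Compounds tested alone at final 1 nM to 1 µM. cAMP measured by AlphaScreen. Efficacy taken at 1 µM relative to NECA 1 µM (=100%). Four independent experiments in triplicate.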

Adenosine receptor A2b = target: T2, Adenosine receptor A2b (Homo sapiens, UniProt P29275); test: Agonist activity at human A2B expressed in CHO cells assessed as stimulation of cAMP production by alphascreen assay; type: functional, cell-based; in short: as §1
T2 sequence (P29275 whole entry): T1 sequence (whole entry)

[2] = target: T3, Adenosine receptor A1 (Homo sapiens) (UniProt P30542); test: Inverse agonist activity at human A1AR expressed in CHO cells assessed as increase in forskolin-stimulated cAMP production by alphascreen assay relative to DPCPX; type: functional, cell-based
T3 sequence (whole entry): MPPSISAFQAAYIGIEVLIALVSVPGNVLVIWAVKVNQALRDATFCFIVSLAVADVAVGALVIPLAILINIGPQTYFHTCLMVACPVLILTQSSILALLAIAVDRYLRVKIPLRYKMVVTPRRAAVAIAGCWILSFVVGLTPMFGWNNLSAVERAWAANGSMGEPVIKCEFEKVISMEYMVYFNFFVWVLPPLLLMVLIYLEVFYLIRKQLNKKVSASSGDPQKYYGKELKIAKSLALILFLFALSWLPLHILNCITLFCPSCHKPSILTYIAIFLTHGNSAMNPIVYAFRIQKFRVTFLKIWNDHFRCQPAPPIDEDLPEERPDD
In short: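 Compounds at 1 nM to 1 µM. cAMP rise measured by AlphaScreen. EC50 from sigmoid fit. […] Four independent experiments in triplicate.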

Adenosine receptor A1 [3] = target: T4, Adenosine receptor A1 (Homo sapiens, UniProt P30542); test: Displacement of [3H]DPCPX from human A1AR expressed in CHO cell membranes measured after 90 mins by scintillation counting method
T4 sequence (P30542 whole entry): T3 sequence (whole entry)
In short: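 Nonspecific binding with 1 µM DPCPX. GF/B filtration and scintillation counting. Ki by Cheng–Prusoff. Inhibition % at 1 µM. Four experiments in triplicate.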

[4] = target: T5, Adenosine receptor A3 (Homo sapiens) (UniProt P0DMS8); test: Displacement of [125I]ABMECA from human A3R expressed in CHO cell membranes at 1 uM measured after 120 mins by scintillation counting method relative to control
T5 sequence (whole entry): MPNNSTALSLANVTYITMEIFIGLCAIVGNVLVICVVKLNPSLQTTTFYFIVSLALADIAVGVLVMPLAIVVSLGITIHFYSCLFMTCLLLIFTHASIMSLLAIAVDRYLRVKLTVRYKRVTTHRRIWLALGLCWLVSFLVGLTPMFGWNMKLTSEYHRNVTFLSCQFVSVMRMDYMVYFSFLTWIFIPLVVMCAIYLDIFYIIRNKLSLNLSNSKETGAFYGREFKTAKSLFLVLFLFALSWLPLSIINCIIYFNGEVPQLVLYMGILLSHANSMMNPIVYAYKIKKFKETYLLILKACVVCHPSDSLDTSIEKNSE
In short: (§2)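 Nonspecific binding with 1 µM AB-MECA. GF/B filtration and counting. Ki via Cheng–Prusoff. Percent inhibition at 1 µM. Four experiments in triplicate.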

Adenosine receptor A1 [5] = target: T4, Adenosine receptor A1; test: Inverse agonist activity at human A1AR expressed in CHO cells assessed as increase in forskolin-stimulated cAMP production by alphascreen assay; type: functional, cell-based
In short: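 Compounds at 1 nM to 1 µM. cAMP rise measured by AlphaScreen. EC50 from sigmoid fit. Four independent experiments in triplicate.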

CHO = test: Effect on cAMP level in wild-type CHO cells at 0.001 to 1 uM by alphascreen assay; type: functional, cell-based; settings: Cricetulus griseus
In short: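 Compounds at 1 nM to 1 µM final concentrations. cAMP quantified with AlphaScreen kit. Four independent experiments, each in triplicate.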

Adenosine receptor A2a [6] = target: T6, Adenosine receptor A2a (Homo sapiens, UniProt P29274); test: Displacement of [3H]ZM241385 from human A2AR expressed in CHO cell membranes measured after 60 mins by scintillation counting method
In short: (§3)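 Nonspecific binding defined with 1 µM ZM241385. Filtered on GF/B, scintillation counted. Ki by Cheng–Prusoff. Percent inhibition at 1 µM. Four experiments in triplicate.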

Adenosine receptor A2a [7] = target: T6, Adenosine receptor A2a; test: Displacement of [3H]ZM241385 from human A2AR expressed in CHO cell membranes at 1 uM measured after 60 mins by scintillation counting method relative to control; in short: as §3
Adenosine receptor A3 = target: T7, Adenosine receptor A3 (Homo sapiens, UniProt P0DMS8); test: Displacement of [125I]ABMECA from human A3R expressed in CHO cell membranes measured after 120 mins by scintillation counting method; in short: as §2
T7 sequence (P0DMS8 whole entry): T5 sequence (whole entry)

[8] = target: T1, Adenosine receptor A2b (Homo sapiens); test: Antagonist activity at human A2BR expressed in CHO cells assessed as inhibition of NECA-stimulated cAMP production at 1 uM by alphascreen assay relative to control; type: functional, cell-based
In short: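 Compounds added at 1 nM to 1 µM final, with percent inhibition read at 1 µM. AlphaScreen cAMP read-out. IC50 by sigmoid non-linear regression. Four independent experiments in triplicate.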

T6 sequence (P29274 whole entry): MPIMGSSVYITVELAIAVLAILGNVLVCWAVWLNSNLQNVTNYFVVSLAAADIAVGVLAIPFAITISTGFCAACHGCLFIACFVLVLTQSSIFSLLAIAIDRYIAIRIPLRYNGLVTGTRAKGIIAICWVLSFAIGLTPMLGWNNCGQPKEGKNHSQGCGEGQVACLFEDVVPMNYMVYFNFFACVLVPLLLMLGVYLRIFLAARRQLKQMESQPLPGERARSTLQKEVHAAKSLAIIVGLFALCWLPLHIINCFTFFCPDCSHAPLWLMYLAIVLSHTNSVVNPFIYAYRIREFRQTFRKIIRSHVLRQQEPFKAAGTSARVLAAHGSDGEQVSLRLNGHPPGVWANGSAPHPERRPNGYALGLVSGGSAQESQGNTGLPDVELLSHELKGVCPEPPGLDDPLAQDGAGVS

SMILES | Efficacy [1] [%] | EC50 (Adenosine receptor A2b) [nM] | Emax [2] [%] | Ki (Adenosine receptor A1 [3]) [nM] | inhibition [4] [%] | EC50 (Adenosine receptor A1 [5]) [nM] | Activity (CHO) | Ki (Adenosine receptor A2a [6]) [nM] | inhibition (Adenosine receptor A2a [7]) [%] | Ki (Adenosine receptor A3) [nM] | inhibition [8] [%]
CCCn1c(=O)c2[nH]c(C3CCCC3)nc2n(CCC)c1=O | 1 | – | – | – | – | – | – | – | – | – | –
N#Cc1c(N)nc(SCC(=O)c2ccccc2)c(C#N)c1-c1ccco1 | 1 | > 1000 | 29 | 23 | 26 | 57 | inactive | 224 | – | – | –
N#Cc1c(N)nc(SCCO)c(C#N)c1-c1cccnc1 | 18 | > 1000 | 75 | 35 | 22 | 94 | inactive | – | 7 | – | –
CC(=O)Nc1nc(SCCO)c(C#N)c(-c2ccco2)c1C#N | 3 | > 1000 | – | 243 | – | – | inactive | – | 11 | 211 | –
N#Cc1c(NC2CCCC2)nc(SCCO)c(C#N)c1-c1ccco1 | 1 | > 1000 | – | 742 | – | – | inactive | – | 8 | 780 | –
N#Cc1c(N)nc(NCCO)c(C#N)c1-c1cccs1 | 1 | > 1000 | – | 324 | 29 | – | inactive | – | 33 | – | 4
N#Cc1c(N)nc(SCCO)c(C#N)c1-c1cccs1 | 69 | 885 | 74 | 52 | – | 107 | inactive | – | 1 | 554 | –
N#Cc1c(N)nc(SCCO)c(C#N)c1-c1ccsc1 | 8 | > 1000 | 62 | 60 | 33 | 142 | inactive | – | 9 | – | –
N#Cc1c(N)nc(SCc2ccccn2)c(C#N)c1-c1ccco1 | 9 | > 1000 | 30 | 2.71 | – | 3.41 | inactive | 108 | – | 134 | –
COC(=O)c1cccc(CSc2nc(N)c(C#N)c(-c3ccoc3)c2C#N)c1 | 7 | > 1000 | 51 | 2.11 | 1 | 4.35 | inactive | 96 | – | – | –
COC(=O)CSc1nc(N)c(C#N)c(-c2ccco2)c1C#N | 4 | > 1000 | – | 108 | 25 | – | inactive | – | 17 | – | –
COC(=O)c1ccc(CSc2nc(N)c(C#N)c(-c3ccco3)c2C#N)o1 | 7 | > 1000 | 24 | 82 | 11 | 185 | inactive | – | 1 | – | –
COC(=O)c1cccc(CSc2nc(N)c(C#N)c(-c3cccs3)c2C#N)c1 | 62 | 982 | 56 | 2.72 | 15 | 3.85 | inactive | 693 | – | – | –
N#Cc1c(N)nc(SCC(N)=O)c(C#N)c1-c1ccco1 | 17 | > 1000 | – | 175 | – | – | inactive | – | 21 | 177 | –
N#Cc1c(N)nc(SCC(=O)OCc2ccccc2)c(C#N)c1-c1ccco1 | 10 | > 1000 | 53 | 86 | 1 | 192 | inactive | – | 8 | – | –
N#CCSc1nc(N)c(C#N)c(-c2ccco2)c1C#N | 1 | > 1000 | – | 93 | – | – | inactive | 887 | – | 582 | –
N#Cc1cccc(CSc2nc(N)c(C#N)c(-c3ccco3)c2C#N)c1 | 7 | > 1000 | 100 | 1.02 | – | 4.82 | inactive | 93 | – | 668 | –
N#Cc1c(N)nc(OCCO)c(C#N)c1-c1ccco1 | 11 | > 1000 | – | 632 | 3 | – | inactive | – | 25 | – | –
COC(=O)c1cccc(CSc2nc(N)c(C#N)c(-c3cccnc3)c2C#N)c1 | 15 | > 1000 | 72 | 1.18 | 8 | 6.26 | inactive | 636 | – | – | –
